One may read the MIC as the least concentration at which growth counts as inhibited. As a reminder, the inhibition is the change of the read-out against control, counted positive when it falls. Usually pIC50 stands for −log10 of the IC50, conventionally taken in molar units. For orientation: MFC means the lowest tested concentration that kills the fungus rather than only halting it.

We go through six molecules from ChEMBL document CHEMBL4828738, “Design, synthesis and evaluation of novel 5-phenylthiophene derivatives as potent fungicidal of Candida albicans and antifungal reagents of fluconazole-resistant fungi” (Eur J Med Chem, 2021).

Series [1] deals with Candida albicans. Kind of series: Antifungal activity against fluconazole-resistant Candida albicans 100 assessed as fungal growth inhibition by CLSI protocol based method.
In series [2] the test system is Candida albicans. The series is described as follows: Antifungal activity against Candida albicans ATCC SC5314 assessed as fungal growth inhibition by CLSI protocol based method. The format is functional.
Series [3] concerns Candida albicans. The series is described as follows: Antifungal activity against Candida albicans CPCC400616 assessed as fungal growth inhibition by CLSI protocol based method. The format is functional.
Series [4] has as its system Candida parapsilosis. The series is described as follows: Antifungal activity against Candida parapsilosis GIM2.190 assessed as fungal growth inhibition by CLSI protocol based method. It is filed as functional. As to conditions: Lodderomyces parapsilosis.
Series [5] relates to Candida albicans. The series is described as follows: Antifungal activity against fluconazole-resistant Candida albicans 901 assessed as fungal growth inhibition by CLSI protocol based method.
Series [6] deals with Cryptococcus neoformans. Kind of series: Antifungal activity against Cryptococcus neoformans CGMCC2.3161 assessed as fungal growth inhibition by CLSI protocol based method. The format is functional.
Series [7] relates to Candida albicans. The series is described as follows: Antifungal activity against fluconazole-resistant Candida albicans 632 assessed as fungal growth inhibition by CLSI protocol based method.
Series [8] concerns Candida albicans. The series is described as follows: Antifungal activity against fluconazole-resistant Candida albicans 103 assessed as fungal growth inhibition by CLSI protocol based method.
The subject of series [9] is Pichia kudriavzevii. The series is described as follows: Antifungal activity against Candida krusei GIM2.1 assessed as fungal growth inhibition by CLSI protocol based method. It is filed as functional.
The test system of series [10] is Candida albicans. The series is described as follows: Antifungal activity against fluconazole-resistant Candida albicans 904 assessed as fungal growth inhibition by CLSI protocol based method.
Series [11] deals with Nakaseomyces glabratus. The series is described as follows: Antifungal activity against Candida glabrata assessed as fungal growth inhibition by CLSI protocol based method. The format is functional.
Series [12] deals with Candida tropicalis. The series is described as follows: Antifungal activity against Candida tropicalis CGMCC 2.3739 assessed as fungal growth inhibition by CLSI protocol based method. The format is functional.
In series [13] the test system is Candida albicans. Kind of series: Antifungal activity against fluconazole-resistant Candida albicans 311 assessed as fungal growth inhibition by CLSI protocol based method.
The target in series [14] is CYP2C9 (Homo sapiens, UniProt P11712). Kind of series: Inhibition of CYP2C9 in human liver Microsome using diclofenac as substrate preincubated for 10 mins followed by NADPH addition and further incubated for 10 mins as substrate by LC-MS/MS analysis relative to control. As to conditions: liver microsomes, probe diclofenac. (In general: Liver microsomes are a subcellular fraction often used to study metabolism.)

Series [15] concerns Candida albicans. Kind of series: Anti-biofilm activity in Candida albicans CPCC400616 assessed as inhibition of biofilm formation incubated for 24 hrs by XTT assay. It is filed as functional. A digest of the protocol:
(§1)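 C. albicans CPCC400616 suspension placed in wells at 37 °C. Non-adherent cells and medium were removed at 3, 6, 18 or 24 h and wells washed with PBS. Compounds were added at a range of concentrations in fresh RPMI 1640 and incubated a further 24 h at 37 °C. Biofilm metabolic activity was read by XTT reduction.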

In series [16] the target is T1, Lanosterol 14-alpha demethylase (Candida albicans (strain SC5314 / ATCC MYA-2876) (Yeast), UniProt P10613). The series is described as follows: Inhibition of CYP51 in Candida albicans assessed as 14alpha-methylfecosterol level at 0.25 ug/ml measured after 18 hrs by GC-MS analysis relative to control. Further details: scale not given: the % may be the effect or the level left. As to conditions: at 0.25 µg/mL.

The subject of series [17] is Candida albicans. The series is described as follows: Anti-biofilm activity in Candida albicans CPCC400616 assessed as inhibition of biofilm formation incubated for 18 hrs by XTT assay. It is filed as functional. A digest of the protocol: as §1
On the technique in general: Tetrazolium dyes change colour on reduction, which living cells bring about.

Series [18] concerns the target T1, Lanosterol 14-alpha demethylase. Kind of series: Inhibition of CYP51 in Candida albicans assessed as other sterols level at 0.25 ug/ml measured after 18 hrs by GC-MS analysis relative to control. Further details: scale not given: the % may be the effect or the level left. As to conditions: at 0.25 µg/mL.
For series [19], the system named is A549. The series is described as follows: Cytotoxicity against human A549 cells assessed as reduction in cell viability measured after 96 hrs by MTT assay. The format is ADME, cell-based. As to conditions: A549, 96 h.
Series [20] has as its system THLE-2. Kind of series: Cytotoxicity against human THLE-2 cells assessed as reduction in cell viability measured after 96 hrs by MTT assay. The note with it: THLE-2, 96 h. It is filed as ADME, cell-based.
The test system of series [21] is Candida albicans. The series is described as follows: Anti-biofilm activity in Candida albicans CPCC400616 assessed as inhibition of biofilm formation incubated for 6 hrs by XTT assay. It is filed as functional. Put shortly: as §1
The subject of series [22] is Candida albicans. Kind of series: Fungicidal activity against Candida albicans ATCC SC5314 assessed as inhibition of visible fungal growth measured after 48 hrs. It is filed as functional.
Series [23] has as its system MCF7. Kind of series: Cytotoxicity against human MCF7 cells assessed as reduction in cell viability measured after 96 hrs by MTT assay. It is filed as ADME, cell-based. As to conditions: MCF7, 96 h.
Series [24] has as its target T1, Lanosterol 14-alpha demethylase. The series is described as follows: Inhibition of CYP51 in Candida albicans assessed as Eburicol level at 0.25 ug/ml measured after 18 hrs by GC-MS analysis relative to control. Also on record: scale not given: the % may be the effect or the level left. The note with it: at 0.25 µg/mL.
Series [25] has the same target. Kind of series: Inhibition of CYP51 in Candida albicans assessed as lanosterol level at 0.25 ug/ml measured after 18 hrs by GC-MS analysis relative to control. The note with it: at 0.25 µg/mL. Also on record: scale not given: the % may be the effect or the level left.
The target is the same in series [26]. Kind of series: Inhibition of CYP51 in Candida albicans assessed as ergosterol level at 0.25 ug/ml after 18 hrs by GC-MS analysis (reference value: 96.93 %). Further details: scale not given: the % may be the effect or the level left. As to conditions: at 0.25 µg/mL.
Series [27] has as its system Candida albicans. The series is described as follows: Anti-biofilm activity in Candida albicans CPCC400616 assessed as inhibition of biofilm formation incubated for 3 hrs by XTT assay. The format is functional. Put shortly:
as §1

Structures are written as SMILES. pIC50: −log10 of the molar value. Values after ≈ are worked out from the molar mass of the structure shown. A value given as a limit tells only on which side of the number the result lay.

T1 sequence (P10613 whole entry): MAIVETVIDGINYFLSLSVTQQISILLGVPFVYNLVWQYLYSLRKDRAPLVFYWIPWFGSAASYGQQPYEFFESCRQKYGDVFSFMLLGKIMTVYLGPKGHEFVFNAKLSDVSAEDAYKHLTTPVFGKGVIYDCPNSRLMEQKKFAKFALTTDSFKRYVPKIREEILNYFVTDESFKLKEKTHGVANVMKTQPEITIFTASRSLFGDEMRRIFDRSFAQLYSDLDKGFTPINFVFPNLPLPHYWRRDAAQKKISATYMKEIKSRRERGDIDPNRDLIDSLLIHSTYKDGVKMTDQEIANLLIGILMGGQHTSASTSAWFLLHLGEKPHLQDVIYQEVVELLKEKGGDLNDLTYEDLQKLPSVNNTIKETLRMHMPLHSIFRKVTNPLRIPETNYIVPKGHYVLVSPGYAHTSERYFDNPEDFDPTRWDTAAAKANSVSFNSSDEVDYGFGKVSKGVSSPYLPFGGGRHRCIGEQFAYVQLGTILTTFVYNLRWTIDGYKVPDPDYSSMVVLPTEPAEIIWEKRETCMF
Sequence of CYP2C9 (P11712 whole entry): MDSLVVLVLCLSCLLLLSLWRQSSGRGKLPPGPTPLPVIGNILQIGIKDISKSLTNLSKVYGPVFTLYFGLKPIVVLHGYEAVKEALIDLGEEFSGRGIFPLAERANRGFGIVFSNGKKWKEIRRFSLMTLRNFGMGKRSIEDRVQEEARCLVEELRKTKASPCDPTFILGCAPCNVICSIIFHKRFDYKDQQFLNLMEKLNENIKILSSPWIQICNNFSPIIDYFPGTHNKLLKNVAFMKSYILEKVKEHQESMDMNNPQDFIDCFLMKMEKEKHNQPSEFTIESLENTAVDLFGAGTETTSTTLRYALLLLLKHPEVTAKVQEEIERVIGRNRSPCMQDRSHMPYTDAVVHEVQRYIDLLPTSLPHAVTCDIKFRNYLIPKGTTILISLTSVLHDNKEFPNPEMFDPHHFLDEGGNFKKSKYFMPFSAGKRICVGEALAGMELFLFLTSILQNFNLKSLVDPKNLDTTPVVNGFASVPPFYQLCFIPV

`COc1ccc(C(=O)C(Cn2ccnc2)NC(=O)c2ccc(-c3ccc(Cl)cc3)s2)cc1` (centres undefined): the MIC was 4 µg/mL (≈ 8.58 µM) in series [1]; below 0.03 µg/mL in [2]; 0.125 µg/mL (≈ 0.268 µM) in series [3]; above 64 µg/mL in series [4]; 8 µg/mL (≈ 17.2 µM) in series [5]; above 64 µg/mL in series [6]. Moreover, the minimal inhibitory concentration (MIC) in [7] worked out at 8 µg/mL (≈ 17.2 µM); in series [8], 8 µg/mL (≈ 17.2 µM); in series [9], 8 µg/mL (≈ 17.2 µM); in series [10] it was 16 µg/mL (≈ 34.3 µM); in [11], 4 µg/mL (≈ 8.58 µM); in series [12], 0.06 µg/mL (≈ 0.129 µM). The MIC in [13] amounted to 4 µg/mL (≈ 8.58 µM).

Turning to `Nc1ccc(S(=O)(=O)Nc2ccnn2-c2ccccc2)cc1` [SULFAPHENAZOLE], the inhibition at 10 min in series [14] stood at 84.5%.

For the molecule `O=C(NC(Cn1ccnc1)C(=O)c1ccccc1)c1ccc(-c2ccc(Cl)cc2)s1` (centres undefined), the MIC is 2 µg/mL (≈ 4.59 µM) in series [1]; 0.125 µg/mL (≈ 0.287 µM) in series [2]; 0.125 µg/mL (≈ 0.287 µM) in series [3]; 0.25 µg/mL (≈ 0.573 µM) in series [4]; 4 µg/mL (≈ 9.18 µM) in series [5]; above 64 µg/mL in series [6]. Also, the MIC in [7] is 4 µg/mL (≈ 9.18 µM); in [8], 4 µg/mL (≈ 9.18 µM); in [9], 4 µg/mL (≈ 9.18 µM); in series [10], 4 µg/mL (≈ 9.18 µM); in series [11], 1 µg/mL (≈ 2.29 µM); in series [12] it was 0.125 µg/mL (≈ 0.287 µM). Further, the minimum inhibitory concentration (MIC) in series [13] turned out to be 2 µg/mL (≈ 4.59 µM).

As for `O=C(NC(Cn1ccnc1)C(=O)c1ccc(F)cc1)c1ccc(-c2ccc(Cl)cc2)s1` (centres undefined), the MIC was 4 µg/mL (≈ 8.81 µM) in series [1]; 0.06 µg/mL (≈ 0.132 µM) in series [2]; 0.25 µg/mL (≈ 0.551 µM) in [3]; above 64 µg/mL in series [4]; 8 µg/mL (≈ 17.6 µM) in series [5]; above 64 µg/mL in series [6]. The MIC was 4 µg/mL (≈ 8.81 µM) in series [7]; 8 µg/mL (≈ 17.6 µM) in [8]; above 64 µg/mL in series [9]; 16 µg/mL (≈ 35.2 µM) in series [10]; 1 µg/mL (≈ 2.2 µM) in series [11]; 2 µg/mL (≈ 4.41 µM) in [12]. Also, the MIC in [13] is 4 µg/mL (≈ 8.81 µM).

For the molecule `OC(Cn1cncn1)(Cn1cncn1)c1ccc(F)cc1F` [FLUCONAZOLE], the MIC in series [1] was above 64 µg/mL; in [2] it was 0.5 µg/mL (≈ 1.63 µM); in series [3] it was 1 µg/mL (≈ 3.27 µM); in series [4] it was 2 µg/mL (≈ 6.53 µM); in [5] it was above 64 µg/mL; in [6], 4 µg/mL (≈ 13.1 µM). Besides, the MIC in [7] was above 64 µg/mL; in [8] it was above 64 µg/mL; in series [9] it was 8 µg/mL (≈ 26.1 µM); in series [10] it was above 64 µg/mL; in series [11] it was 4 µg/mL (≈ 13.1 µM); in series [12], 0.5 µg/mL (≈ 1.63 µM). The MIC in series [13] was above 64 µg/mL. Further, the MBIC50 is above 64 µg/mL in [15], above 64 µg/mL in series [17], above 64 µg/mL in series [21] and 32 µg/mL in series [27]. In addition, the Activity in series [16] is 22.35%; in [18], 4.21%; in series [24] it was 29.02%; in series [25] it was 34.42%; in [26], 3.15%. Besides, the negative logarithm of the IC50 (pIC50) in series [19], in series [20] and in series [23] was below 4.52 each time. In addition, in series [22], the MFC was above 64 µg/mL.

As for `COc1ccc(-c2ccc(C(=O)NC(Cn3ccnc3)C(=O)c3ccccc3)s2)cc1` (centres undefined), the minimum inhibitory concentration (MIC) in series [1] was 2 µg/mL (≈ 4.63 µM); in [2], 0.125 µg/mL (≈ 0.29 µM); in series [3], 1 µg/mL (≈ 2.32 µM); in [4] it was above 64 µg/mL; in [5], 2 µg/mL (≈ 4.63 µM); in series [6] it was above 64 µg/mL. Moreover, the minimal inhibitory concentration (MIC) in series [7] is 8 µg/mL (≈ 18.5 µM); in [8] it was 4 µg/mL (≈ 9.27 µM); in series [9] it was above 64 µg/mL; in series [10], 4 µg/mL (≈ 9.27 µM); in series [11] it was above 64 µg/mL; in series [12], 2 µg/mL (≈ 4.63 µM). For the same molecule, in series [13], the MIC was 4 µg/mL (≈ 9.27 µM).
